Assay results published in publication PMC8099043 (Pharmacology Research & Perspectives, 2021).
Like-named read-outs stand apart in the source and are kept apart here. One block for each molecule: values may come before it.

Assays:
[1] = format: in vivo, Sprague–Dawley rat
[2] = tested on: rat liver microsomes (RLMs); assay: Michaelis–Menten kinetics of rivaroxaban metabolism in RLMs; format: in vitro ADME, Sprague–Dawley rat
Procedure, shortened: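 Rat liver microsomes (1 mg/ml, 100 mM potassium phosphate, pH 7.4) were incubated with substrate over nine levels spanning 1–200 μM. Preincubation was 5 min at 37 °C, then 1 mM NADPH (final) started a 30 min reaction. It was stopped with acetonitrile plus diazepam IS, centrifuged, and the supernatant was run on UPLC‑MS/MS (positive ESI, MRM). Km came from a Michaelis–Menten fit; mean ± SD, n = 3.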

[3] = cited from earlier work
[4] = with ticagrelor, rats; cited from earlier work
[5] = tested on: rivaroxaban metabolism in rat liver microsomes (RLMs); assay: Inhibition of rivaroxaban metabolism by naringenin in rat liver microsomes; format: in vitro ADME, Sprague–Dawley rat; conditions: RLMs, Lineweaver-Burk plot
Procedure, shortened: (§1)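 Flavonoid test compound and substrate were incubated with rat liver microsomes (1 mg/ml) in 100 mM potassium phosphate, pH 7.4. After 5 min preincubation at 37 °C, 1 mM NADPH (final) started the reaction, which ran 30 min. It was quenched with acetonitrile plus diazepam IS, centrifuged and analysed by UPLC‑MS/MS. IC50 used 10 μM substrate with test compound at 1–100 μM.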

[6] = tested on: rivaroxaban metabolism in rat liver microsomes; assay: as above; format: in vitro ADME, Sprague–Dawley rat; conditions: Sprague-Dawley, rat, rat liver microsomes, pH 7.4, probe rivaroxaban (10 μM)
Procedure, shortened: as §1

[7] = pre-treatment of rats with naringenin for 2 weeks vs control; cited from earlier work
[8] = Control group: rivaroxaban 10 mg/kg oral gavage only, rats, n = 6
[9] = pretreatment of rat with naringenin for 14 days
[10] = 10 mg rivaroxaban in combination with 200 mg ketoconazole once daily
[11] = co-administration with rifampicin
[12] = single-dose rivaroxaban co-administrated with ritonavir

AUC(0–t) ([1]; Control group: rivaroxaban 10 mg/kg oral gavage only, rats (abstract)): 2406.28 ± 519.69 µg/h/L | AUC(0–t) [1, 8]: 2406.28 ± 519.69 µg/h/L | AUC(0–∞) [1, 8]: 2438.52 ± 529.29 ng/mL/h | AUC(0–t) ([1]; Experimental group: naringenin 10 mg/kg/day for 2 weeks, then rivaroxaban 10 mg/kg oral, rats (abstract)): 4005.04 ± 1172.76 µg/h/L | Tmax ([1]; male, Sprague-Dawley, rat, plasma, po, 10 mg/kg): 3.4 ± 0.548 h | increase of AUC of rivaroxaban, experimental group vs control [1, 9]: 1.7 times | increase of Cmax of rivaroxaban, experimental group vs control [1, 9]: 1.6 times | Km ([2]; read-out: Km of rivaroxaban metabolism, rivaroxaban 1-200 μM): 18.4 µM
Structure (SMILES): O=C(NC[C@H]1CN(c2ccc(N3CCOCC3=O)cc2)C(=O)O1)c1ccc(Cl)s1 [rivaroxaban]
Vmax of rivaroxaban metabolism ([2]; rivaroxaban 1-200 μM): 4.35 pmol/min/mg | increase of AUC of rivaroxaban [3, 10]: 82% | increase of Cmax of rivaroxaban [3, 10]: 53% | reduction of body clearance rate of rivaroxaban [3, 10]: 45% | decrease of AUC of rivaroxaban [3, 11]: 50% | decrease of Cmax of rivaroxaban [3, 11]: 22% | increase of AUC of rivaroxaban [3, 12]: 150% | increase of Cmax of rivaroxaban [3, 12]: 60% | increase of AUC of rivaroxaban [4]: more than twice | increase of Cmax of rivaroxaban [4]: more than twice

Ki ([5]; rivaroxaban 5-40 μM, naringenin 0-80 μM): 54.9 µM | IC50 at 30 min [6]: 38.9 µM
Structure (SMILES): O=C1C[C@@H](c2ccc(O)cc2)Oc2cc(O)cc(O)c21 [naringenin]
inhibition type [5]: mixed inhibition

Structure (SMILES): C[C@@H]1CCN(C(=O)CC#N)C[C@@H]1N(C)c1ncnc2[nH]ccc12 [tofacitinib]
increase of AUC of tofacitinib [7]: 1.76 fold
